Laboratory results reported in ChEMBL document CHEMBL2346635, “6-Oxo and 6-thio purine analogs as antimycobacterial agents” (Bioorg Med Chem, 2013).
Converted amounts (≈) assume the structure as drawn. The source made the active and inactive calls. The calls are words filed in the database; no cut-off is given here.

How the values were obtained:
[1] = tested on: Mycobacterium tuberculosis; experiment: Antimycobacterial activity against Mycobacterium tuberculosis H37Rv ATCC 27294 assessed as growth inhibition by radiometric BACTEC assay; type: functional
[2] = tested on: Mycobacterium tuberculosis; experiment: Antimycobacterial activity against Mycobacterium tuberculosis H37Ra ATCC 25177 assessed as growth inhibition by Alamar blue microdilution broth assay; type: functional
Procedure, shortened: (§1)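 Alamar blue colorimetric microdilution in Middlebrook 7H9 broth with 0.2% glycerol and ADC enrichment. Primary screen at 1.28 and 12.8 µg/mL. Actives (≤12.8 µg/mL) retested in two-fold dilutions. MIC99 is the lowest concentration giving complete growth inhibition.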

[3] = tested on: Mycobacterium tuberculosis; experiment: Antimycobacterial activity against Mycobacterium tuberculosis H37Rv ATCC 27294 assessed as growth inhibition at 6.25 ug/ml by radiometric BACTEC assay; type: functional
Procedure, shortened: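 Primary screen at a single 6.25 µg/mL in radiometric BACTEC 12B medium. Value is percent growth inhibition.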

[4] = tested on: Mycobacterium tuberculosis; experiment: Antitubercular activity against Mycobacterium tuberculosis infected in gamma interferon gene-disrupted (GKO) C57BL/6 mouse model assessed as reduction of bacterial load in spleen; type: functional
[5] = tested on: Mycobacterium tuberculosis; experiment: Antitubercular activity against Mycobacterium tuberculosis infected in gamma interferon gene-disrupted (GKO) C57BL/6 mouse model assessed as reduction of bacterial load in lungs; type: functional
Mus musculus = experiment: Acute toxicity in mouse infected with Mycobacterium tuberculosis at 100 to 500 mg/kg; type: organism-based; design: dose 100-500 mg/kg; conditions: in vivo
[6] = Selectivity index, ratio of CC50 for african green monkey Vero cells to MIC90 for Mycobacterium tuberculosis H37Rv ATCC 27294; type: functional
Procedure, shortened: (§2)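 SI calculated as VERO CC50 (non-radioactive proliferation assay) divided by H37Rv MIC90 from radiometric BACTEC in 12B medium.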

Vero = experiment: (§3) Cytotoxicity against african green monkey Vero cells by non-radioactive cell proliferation assay; type: cell-based; conditions: chlorocebus sabaeus, vero
Mycobacterium avium = experiment: Antimycobacterial activity against Mycobacterium avium Nj211 assessed as growth inhibition by Alamar blue microdilution broth assay; type: functional; procedure, shortened: as §1
[7] = Selectivity index, ratio of CC50 for african green monkey Vero cells to MIC for Mycobacterium tuberculosis H37Rv ATCC 27294; type: functional; procedure, shortened: as §2
[8] = tested on: Mycobacterium tuberculosis; experiment: Antimycobacterial activity against p-aminosalicylic acid-resistant Mycobacterium tuberculosis assessed as growth inhibition by Alamar blue assay; type: functional
[9] = tested on: Mycobacterium tuberculosis; experiment: Antimycobacterial activity against Mycobacterium tuberculosis Erdman assessed as growth inhibition by Alamar blue assay; type: functional
[10] = tested on: Mycobacterium tuberculosis; experiment: Antimycobacterial activity against Mycobacterium tuberculosis H37Rv ATCC 27294 assessed as growth inhibition by Alamar blue assay; type: functional
[11] = as §3; type: cell-based; conditions: chlorocebus sabaeus, Vero cells
[12] = tested on: Mycobacterium tuberculosis; experiment: Antimycobacterial activity against Mycobacterium tuberculosis H37Rv ATCC 27294 assessed as growth inhibition by radiometric BACTEC assay in presence of 6.5 uM beta-lactam antibiotic, Meropenem; type: functional
[13] = Selectivity index, ratio of IC50 for african green monkey Vero cells to MIC for Mycobacterium tuberculosis H37Rv ATCC 27294; type: functional
Procedure, shortened: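 SI taken as CC50 in VERO cells divided by MIC90 against Mtb H37Rv (ATCC 27294). CC50 comes from a non-radioactive cell proliferation assay run alongside the MIC determination. MIC90 is the lowest concentration giving ≥90% growth inhibition in a radiometric BACTEC 12B-medium assay.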

| Compound | inhibition at 6.25 µg/mL [3] [%] | log10cfu [4] | log10cfu [5] | Activity (Mus musculus) | MIC [1] [µg/mL] | inhibition [3] | Selectivity Index [7] | MIC90 [9] [µg/mL] | MIC90 [10] [µg/mL] | CC50 [11] [µg/mL] | other results |
| --- | --- | --- | --- | --- | --- | --- | --- | --- | --- | --- | --- |
| CCCCCCCCCCCCOc1nc(N)nc2[nH]cnc12 | 94 | -0.05 | -0.141 | Non-toxic | – | – | – | – | – | – | MIC90 [1]: 0.78 µg/mL (≈ 2.44 µM); MIC99 [2]: > 6.4 µg/mL; Selectivity Index [6]: >12.8; CC50 (Vero): > 10 µg/mL; MIC99 (Mycobacterium avium): > 6.4 µg/mL |
| CCCCCCCCCCCCSc1ncnc2c1ncn2CC(=O)OCC | – | 0.2 | 0.46 | Non-toxic | 0.78 (≈ 1.92 µM) | inactive | >12.8 | 3.13 (≈ 7.7 µM) | 3.13 (≈ 7.7 µM) | > 10 | MIC90 [8]: 3.13 µg/mL (≈ 7.7 µM) |
| CCCCCCCCCCSc1ncnc2c1ncn2CC(=O)OCC | – | – | – | – | 1.56 (≈ 4.12 µM) | inactive | >40 | 12.5 (≈ 33 µM) | 6.25 (≈ 16.5 µM) | > 62.5 | – |
| CSc1ncnc2c1ccn2CC(=O)Nc1ccc(C)c(C)c1 | – | – | – | – | – | inactive | – | – | – | – | IC90 [1]: > 100 µM; IC90 [12]: 7.31 µM |
| CCCCCCCCCCSc1ncnc2c1ncn2CC(=O)OC(C)(C)C | – | – | – | – | 3.13 (≈ 7.7 µM) | inactive | >3.19 | – | – | > 10 | – |
| Cc1nc(N)c2ncn([C@@H]3O[C@H](CO)[C@@H](O)[C@H]3O)c2n1 [2-METHYLADENOSINE] | 99 | – | – | – | 3 (≈ 10.7 µM) | – | – | – | – | – | Selectivity Index [13]: >1000; IC50 (Vero): 1000 µg/mL (≈ 3560 µM) |
